The results in this text go back to ChEMBL document CHEMBL1140051, “Discovery of novel Cdc25 phosphatase inhibitors with micromolar activity based on the structure-based virtual screening” (J Med Chem, 2008).

The structures appear in SMILES notation. Where only a bound is given, the exact number is not on record here.

For assay [1], the target named is T1, M-phase inducer phosphatase 1 (Homo sapiens, UniProt P30304).
T1 sequence (P30304 whole entry): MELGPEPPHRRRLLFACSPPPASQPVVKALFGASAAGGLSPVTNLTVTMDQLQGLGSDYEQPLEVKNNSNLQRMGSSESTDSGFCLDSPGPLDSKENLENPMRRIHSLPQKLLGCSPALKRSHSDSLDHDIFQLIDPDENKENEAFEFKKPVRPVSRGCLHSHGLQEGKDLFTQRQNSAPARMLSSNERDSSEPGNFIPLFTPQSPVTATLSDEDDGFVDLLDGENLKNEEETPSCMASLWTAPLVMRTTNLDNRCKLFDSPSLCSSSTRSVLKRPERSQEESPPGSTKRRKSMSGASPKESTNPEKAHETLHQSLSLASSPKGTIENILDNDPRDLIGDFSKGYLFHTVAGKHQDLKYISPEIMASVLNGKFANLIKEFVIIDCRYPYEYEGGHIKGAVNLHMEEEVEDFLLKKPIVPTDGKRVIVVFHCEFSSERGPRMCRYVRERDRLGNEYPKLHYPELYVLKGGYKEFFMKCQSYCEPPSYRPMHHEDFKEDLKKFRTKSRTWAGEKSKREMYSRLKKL
The assay can be described thus: Inhibition of Cdc25A (336-523) expressed in Escherichia coli. The method in brief:
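Inhibitor added in DMSO. 20 min at room temperature, stopped with 1 mM orthovanadate (final). IC50 determined at least three times and averaged.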

Assay [2] has as its target T2, M-phase inducer phosphatase 2 (Homo sapiens, UniProt P30305).
T2 sequence (P30305 whole entry): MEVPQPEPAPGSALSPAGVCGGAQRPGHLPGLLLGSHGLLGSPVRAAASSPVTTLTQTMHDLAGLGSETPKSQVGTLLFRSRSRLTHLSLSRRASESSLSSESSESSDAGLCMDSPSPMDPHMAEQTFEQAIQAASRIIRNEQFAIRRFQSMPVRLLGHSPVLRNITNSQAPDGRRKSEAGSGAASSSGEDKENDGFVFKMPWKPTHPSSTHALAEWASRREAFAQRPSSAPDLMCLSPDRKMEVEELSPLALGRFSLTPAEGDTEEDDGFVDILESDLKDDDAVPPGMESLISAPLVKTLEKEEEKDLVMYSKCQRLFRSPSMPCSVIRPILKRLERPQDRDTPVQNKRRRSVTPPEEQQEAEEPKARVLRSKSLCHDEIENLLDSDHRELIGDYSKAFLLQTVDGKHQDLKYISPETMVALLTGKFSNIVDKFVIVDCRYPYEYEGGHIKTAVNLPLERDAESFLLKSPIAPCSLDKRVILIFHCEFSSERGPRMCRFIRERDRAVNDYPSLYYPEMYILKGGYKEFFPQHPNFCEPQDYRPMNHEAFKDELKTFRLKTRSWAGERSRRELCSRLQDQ
The assay can be described thus: Inhibition of Cdc25B (378-566) expressed in Escherichia coli.

Assay [3] has as its target T1, M-phase inducer phosphatase 1. The assay can be described thus: Binding affinity to Cdc25A (336-523) expressed in Escherichia coli by steady-state kinetic assay.
For assay [4], the target named is T3, M-phase inducer phosphatase 2 (Homo sapiens) (UniProt P30305).
T3 sequence (whole entry): T2 sequence (P30305 whole entry)
The assay can be described thus: Inhibition of Cdc25B (378-566) expressed in Escherichia coli at 50 uM.

Assay [5] has as its target T4, M-phase inducer phosphatase 1 (Homo sapiens) (UniProt P30304).
T4 sequence (whole entry): T1 sequence (P30304 whole entry)
The assay can be described thus: Inhibition of Cdc25A (336-523) expressed in Escherichia coli at 50 uM.

Assay [6] can be described thus: Inhibition of Cdc25A R501A mutant.
Assay [7] in a line: Inhibition of Cdc25A R501K mutant.
The nature of assay [8]: Inhibition of Cdc25B R544K mutant.
Assay [9] can be described thus: Inhibition of Cdc25B R544A mutant.

By IC50 is commonly meant the midpoint of a concentration-inhibition curve. Low readings indicate higher potency, high ones lower potency. With `CC1=C(SCCO)C(=O)c2ccccc2C1=O`, the values for the half-maximal inhibitory concentration (IC50) in assay [1] and in assay [2] were 4.56 µM and 23.6 µM, respectively.

By Ki is commonly meant the equilibrium dissociation constant of an inhibitor or competing ligand from its target. Lower therefore signals higher affinity. Regarding `Cc1ccc(/N=C2N=C(O)/C(=C/C=C/c3ccco3)S\2)cc1C`, the IC50 was determined as 4.27 µM in [1] and 5.44 µM in [2]. The affinity in assay [3], expressed as Ki, was 21.4 µM.

As a reminder, the inhibition is the share of the control response that was lost under treatment. For `N#CC1=C(S)N(c2ccccc2)C(/C=C/c2ccc(-c3ccc(Cl)cc3)o2)NC1=O` (configuration not stated), the values for the half-inhibitory concentration (IC50) in [1] and in assay [2] were 3.31 µM and 12.6 µM, respectively. The inhibition in [4] and in [5] was greater than 70% throughout. Moreover, the affinity in assay [3], expressed as Ki, was 29.2 µM.

`COc1ccc(-n2nnc(SCC(=O)c3ccc(O)c(O)c3)n2)cc1`: the half-inhibitory concentration (IC50) in assay [1] was found to be 4.07 µM; in assay [2], 14.2 µM; in assay [6], 12.1 µM; in assay [7], 6.09 µM; in assay [8], 17.4 µM; in assay [9], 16 µM. For the same compound, the inhibition in [4] and in [5] was greater than 70% each time. Moreover, the affinity in assay [3], expressed as Ki, was 20.4 µM.

With `Cc1ccc(-c2nnc(SCC(=O)c3ccc(O)c(O)c3)n2-c2ccc(Cl)cc2)cc1`, the inhibition in assay [4] and in assay [5] was greater than 70% each time.

`C=CCn1c(SCC(=O)c2ccc(O)c(O)c2)nnc1-c1cccc(Cl)c1`: the IC50 amounted to 3.28 µM in assay [1] and 4.67 µM in assay [2]. The inhibition in [4] and in assay [5] was greater than 70% each time.

With `Cc1ccc(NC2=NC(=O)/C(=C/C=C/c3ccco3)S2)cc1C`, the inhibition in [4] and in assay [5] was greater than 70% throughout.
